In the library only some 2.1% were active in any assay of this set; here they are far more common.
PP1 inh – PP1-alpha (human) inhibition in PP5 counter-screen; purified PP1alpha, OMFP fluorescence; P62136; inhibition, % at 6.7 µM; AID 2235; actives 0.9% (n = 320,000);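 active = inhibition above the mean inhibition of all tested compounds plus 3 SD, computed separately for each screening campaign, cut at about 15% in these data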
Target sequence (P62136 whole entry, looked up): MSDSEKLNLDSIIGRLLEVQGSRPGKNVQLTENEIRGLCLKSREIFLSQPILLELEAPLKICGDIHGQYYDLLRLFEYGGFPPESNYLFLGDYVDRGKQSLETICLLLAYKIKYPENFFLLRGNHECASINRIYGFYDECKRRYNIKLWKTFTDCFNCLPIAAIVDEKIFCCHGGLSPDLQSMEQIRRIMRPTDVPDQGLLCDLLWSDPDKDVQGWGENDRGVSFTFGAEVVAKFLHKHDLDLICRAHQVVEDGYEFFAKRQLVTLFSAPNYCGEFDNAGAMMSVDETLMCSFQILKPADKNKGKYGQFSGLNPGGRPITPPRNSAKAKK
TDP2 inh – TDP2 (human) inhibition, absorbance primary screen; O95551; recombinant TDP2, T5PNP hydrolysis, p-nitrophenol absorbance 415 nm; inhibition, % at 12.8 µM; actives 0.34% (n = 370,000); AID 720702;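 active = inhibition above the mean of all tested compounds plus 3 SD, set per campaign, cut at about 25% in these data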
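Assay system: Recombinant human TDP2 | Quantity: 120 nM TDP2 per well | Incubation: 2 h at 37 °C | Signal: Epi absorbance | Evaluation: Percent inhibition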
Apaf-1 inh – inhibitors of human Apaf-1 apoptosome; O14727; reconstituted apoptosome caspase-3 activity, DEVD-Rh110 fluorescence; inhibition, % at 20 µM; actives 0.71% (n = 330,000); AID 489030; active = inhibition of at least 40% at 20 µM
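System: reconstituted apoptosome with Apaf-1, cytochrome c, caspase-9, procaspase-3, dATP; Signal: Rh110 fluorescence intensity; Schedule: 30 min compound preincubation, 50 min activation, room temperature; Reagent: cytochrome c trigger plus (Z-DEVD)2-Rh110 caspase-3 substrate.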
PP5 inh – blocks human protein phosphatase 5 activity; actives 0.18% (n = 320,000); P53041; inhibition, % at 6.7 µM; purified PP5c, OMFP substrate fluorescence;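 active = inhibition above the campaign's mean inhibition across all tested compounds plus 3 SD, cut at about 9.5% in these data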
GSTO1 inh – GSTO1 inhibition, counter-screen for RBBP9 inhibitors; P78417; recombinant GSTO1, activity-based probe fluorescence polarization; inhibition, % at 5.96 µM; actives 1.1% (n = 300,000); AID 1974;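 active = inhibition above the campaign mean inhibition plus 3 SD, cut at about 35% in these data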
Target sequence (P78417 whole entry, looked up): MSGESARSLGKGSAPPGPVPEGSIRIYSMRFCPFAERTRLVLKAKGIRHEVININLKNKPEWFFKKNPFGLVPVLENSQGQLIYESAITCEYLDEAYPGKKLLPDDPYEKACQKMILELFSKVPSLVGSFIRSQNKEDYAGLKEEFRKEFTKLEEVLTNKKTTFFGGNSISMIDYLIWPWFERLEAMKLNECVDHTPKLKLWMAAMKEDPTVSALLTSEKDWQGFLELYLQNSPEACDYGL
GSTO1 inh conf – confirmation of human GSTO1 inhibitors. shares compounds with GSTO1 inh. recombinant GSTO1, probe fluorescence polarization. inhibition, % at 5.96 µM. actives 54% (n = 2,400);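 active = inhibition above the primary screen's cutoff, its mean inhibition plus 3 SD, cut at about 35% in these data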;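 note: loss of polarization as inhibitors block binding of rhodamine sulfonate ester activity probe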
GSTO1 ABPP inh – blocks recombinant human glutathione S-transferase omega 1. actives 30% (n = 130). shares compounds with GSTO1 inh. recombinant GSTO1, gel ABPP SE-Rh probe fluorescence. inhibition, % at 1 µM. AID 463110;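 active = inhibition of the enzyme GSTO1 above about 75%, limit read from the data; inactive = inhibition below that limit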
Hits are given with their value; . = inactive; / = not tested or not shown; + = active, no number.

SMILES | PP1 inh | TDP2 inh | Apaf-1 inh | PP5 inh | GSTO1 inh | GSTO1 inh conf | others
O=S1(=O)C=CCN1Cc1cn(Cc2ccc(Cl)cc2)nn1 | / | . | / | / | / | /
O=C(Cn1cnc([N+](=O)[O-])c1)c1ccc(Cl)cc1 | . | . | . | . | . | /
c1ccc(Nc2cccc(Nc3ccccc3)c2)cc1 | . | . | . | . | . | /
COc1ccc2nc(C)cc(SCC(=O)N/N=C/c3ccc(O)cc3O)c2c1 | . | . | . | . | . | /
[O-][N+]1=c2ccc(Nc3ccccc3)cc2=NC12CCCCC2 | . | . | / | . | 58 | 35
CCc1ccc(NS(=O)(=O)c2ccc3c(c2)oc(=O)n3C)cc1 | . | . | . | . | 53.0 | 43.9
O=C1Nc2ccccc2/C1=N\N=C\c1ccc(O)c(O)c1 | . | . | . | . | 69 | .
COC/C=C/C1=CC2=CC(=O)C(C)(OC(=O)c3cnc4ccccc4n3)C(=O)C2=CN1c1ccccc1 (centres undefined) | . | . | . | . | 38 | .
COc1cccc(CNC(=O)[C@H]2CCCN2C(=O)[C@H]2CCCN2C(=O)c2ccc(F)c(F)c2)c1 | / | . | / | / | / | /
Cc1nn(-c2ccccc2)c2c1C(c1ccco1)C(C#N)=C(N)O2 (centres undefined) | . | . | . | . | 41 | .
O=C1CCCC2=C1C(c1ccc(O)c(O)c1)Nc1ccc3ccccc3c12 (centres undefined) | . | . | . | . | 67 | .
O=S1(=O)c2ccc(N3CC[C@@H](O)C3)cc2O[C@@H]2CCN1C2 | / | . | / | / | / | /
C=CCn1c(SCC(=O)c2ccc(O)c(O)c2)nnc1-c1ccccc1OC | . | . | . | . | 41 | .
CC(C)(C)c1ccc(S(=O)(=O)N2CCN(C(=O)C(=O)c3cccc(C(F)(F)F)c3)CC2)cc1 | / | . | / | / | / | /
CCCOc1ccc(-c2c(C(=O)N/N=C/c3ccc(C)cc3)nnn2-c2nonc2N)cc1 | . | . | . | . | . | /
O=P(O)(Cc1ccccc1)Cc1ccccc1 | . | . | . | . | 47 | .
CC(CCc1ccccc1)NC(=O)CN1CCN(c2ccc(O)cc2)CC1 (centres undefined) | . | . | . | . | 38 | .
COc1ccc2c(c1)N=CN1CCc3c([nH]c4ccccc34)C3=NCC[C@@]321 | / | . | / | / | / | /
Cc1ccc(S(=O)(=O)/N=C2/C=C(C3C(=O)CC(C)(C)CC3=O)C(=O)c3ccccc32)cc1 | . | 51 | . | . | 61 | .
CC(=NCCCn1ccnc1)c1c(-c2ccccc2)[nH]n(-c2nc3ccccc3s2)c1=O | 16.7 | . | . | . | 56.6 | .
NN1C(=O)/C(=C\c2ccco2)SC1=S | . | . | . | . | 43 | .
CCCC[n+]1ccn(-c2nc3ccccc3nc2[N-]S(=O)(=O)c2ccc(Br)cc2)c1 | . | . | . | . | . | /
Nc1nc(-c2cccs2)cs1 | . | / | . | . | 67.0 | .
CCOC(=O)C1CCCN(C(=O)C2c3ccccc3Oc3ccccc32)C1 (centres undefined) | . | . | . | . | 46 | .
O=[N+]([O-])c1ccc(-c2ccc(C=Nc3cccc4ccccc34)o2)cc1 | . | . | 46 | . | 63 | .
SMILES | PP1 inh | TDP2 inh | Apaf-1 inh | PP5 inh | GSTO1 inh | GSTO1 inh conf | others
Cc1ccc(CNC(=O)c2cc3c(=O)n4ccccc4nc3n(Cc3ccco3)c2=N)cc1 | . | . | . | . | . | /
Cc1cc(C)n2c(Nc3c(C)cccc3C)c(-c3ccccn3)nc2n1 | / | . | / | / | / | /
COc1ccc(/C=C2/SC(=S)N(NS(=O)(=O)c3ccc(C)cc3)C2=O)cc1 | . | . | . | . | . | /
O=C(O)C1Nc2c(O)cccc2C2C=CCC12 (centres undefined) | 50.0 | . | . | . | 60.6 | 51.9
CCC(C(=O)OCC(=O)Nc1ccc(Cl)c(S(=O)(=O)N(C)C)c1)c1ccccc1 (centres undefined) | . | . | . | . | 65 | .
CN(C)Cc1cc(O)c(CN(C)C)cc1O | . | . | 65 | . | 53 | .
CC(C)CC1Nc2ccc(C(=O)NCc3ccc4c(c3)OCO4)cc2NC1=O (centres undefined) | . | / | . | . | 45 | .
COC(=O)[C@]12C[C@H](CC(=O)N3CCCCC3)C(=O)N(Cc3ccc4c(c3)OCO4)C1=C[C@H](COCc1ccccc1)O[C@@H]2C | / | . | / | / | / | /
COc1ccc(S[C@]2(C(=O)N(C)C)CC(=O)N[C@@H]2c2ccc(OC)cc2)cc1 | / | . | / | / | / | /
CC(=O)OCC(=O)N1N=C(c2ccc3ccccc3c2)CC1c1ccccc1 (centres undefined) | . | . | . | . | . | /
Cc1ccn2c(NC3CCCCC3)c(-c3ccc(SC4CCCCC4)cc3)nc2c1 | / | . | / | / | / | /
CC(C)(C)C(=O)NC(c1ccccc1)c1c(O)ccc2ccccc12 (centres undefined) | . | . | . | . | 53 | .
Cc1nc2ccccc2c(=O)n1/N=C/c1ccc(O)c(O)c1O | . | . | . | . | 71 | .
CCOc1cc(CNc2ccc(O)cc2)ccc1OCc1ccc(Cl)cc1Cl | . | / | 94 | . | 87 | .
CN(C)CCOc1ccc(C(C)(C)c2ccccc2)cc1 | . | . | . | . | . | /
O=C(Cc1ccc2c(c1)OCCO2)c1c(O)cc(O)cc1O | . | . | . | . | 51 | .
Oc1cccc(/C=N/NC(=S)NCCN2CCOCC2)c1O | . | . | . | . | 88 | 58
O=C(O)c1ccc(N/N=C/C(Br)=C/c2ccccc2)cc1 | . | . | . | . | 64 | 65
COC(=O)[C@]12C[C@H](CC(=O)NCC34CC5CC(CC(C5)C3)C4)C(=O)N(Cc3ccccc3)C1=C[C@H](C(C)C)O[C@@H]2C1CC1 | / | . | / | / | / | /
CCCC1CCC2(CC1)CCC2OC(=O)Nc1c(OC)cccc1OC (centres undefined) | / | . | / | / | / | /
CCOC(=O)c1nc(-c2ccccc2)sc1C(C)=O | . | . | . | . | . | /
O=Nc1ccc(O)c2ncccc12 | . | . | . | . | 69 | .
CCOC(=O)Cc1csc(NC(=O)c2ccc(Br)o2)n1 | . | . | . | . | . | /
Cc1cc(NCCCn2ccnc2)n2nc(-c3ccc(Cl)cc3)cc2n1 | . | . | . | . | . | /
Cc1noc(NS(=O)(=O)c2ccc(NC(=O)CSc3ncccn3)cc2)c1C | . | . | . | . | 55 | .
O=C(CCc1ccc(O)cc1)c1c(O)cc(O)cc1O | . | . | . | . | 46 | .
CCc1ccc(S(=O)(=O)/N=C2/C=C(Sc3ncn[nH]3)C(=O)c3ccccc32)cc1 | . | / | / | . | 83 | 89
